Common to all, as to format: functional, cell-based
In test [1] the test system is A549. The test is described as follows: Antiproliferative activity against human A549 cells assessed as inhibition of cell viability after 48 hrs by MTT assay. The settings on record: A549, 48 h. In a few lines:
(§1)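 A549, BEL-7402 and CNE lines from SIBS (Shanghai), grown as monolayer in RPMI 1640 with 10% FBS. 5000 cells/well in 96-well plates, graded concentrations for 48 h. MTT incubation 4 h at 37 C, DMSO solubilisation, A490 read. IC50 derived from survival relative to untreated control; 5-fluorouracil reference.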
A general note: Tetrazolium assays rely on reduction of a dye to a coloured formazan, in cell work by metabolically active cells.

A short description of test [2]: Antiproliferative activity against human Bel7402 cells assessed as inhibition of cell viability after 48 hrs by MTT assay. The settings on record: Bel-7402, 48 h. In a few lines: as §1
Test [3] concerns MGC-803. The test is described as follows: Antiproliferative activity against human MGC803 cells assessed as inhibition of cell viability after 48 hrs by MTT assay. The note with it: MGC-803, 48 h. In a few lines:
(§2)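 MGC-803 cells from SIBS (Shanghai), monolayer in RPMI 1640 with 10% FBS. 5000 cells/well in 96-well plates, exposed to compound for 24, 48 or 72 h. MTT added for a further 4 h at 37 C, formazan dissolved in DMSO, absorbance read at 490 nm. Survival rate = sample/control absorbance × 100%. n = 5, three independent experiments, two-tailed t-test.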

Test [4] relates to CNE. The test is described as follows: Antiproliferative activity against human CNE cells assessed as inhibition of cell viability after 48 hrs by MTT assay. In a few lines:
as §1

In test [5] the test system is MGC-803. As to the kind of experiment: Anticancer activity against human MGC803 cells assessed as colony formation at > 1 uM after 24 hrs. In a few lines:
(§3)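 Clonogenic assay: MGC-803 seeded at 200 cells/well in 6-well plates and treated for 24 h. Then kept 10 d at 37 C in humidified CO2. Colonies of >50 cells counted; survival expressed as percent of untreated control (100%). n = 3, three independent experiments.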

Test [6] relates to MGC-803. As to the kind of experiment: Antiproliferative activity against human MGC803 cells assessed as inhibition of cell viability after 24 hrs by MTT assay. The note with it: MGC-803, 24 h. In a few lines:
as §2

Test [7] concerns MGC-803. As to the kind of experiment: Anticancer activity against human MGC803 cells assessed as cell shrinkage and deformation at 100 uM after 72 hrs by inverted phase contrast microscopy assay.
In test [8] the test system is MGC-803. The test is described as follows: Antiproliferative activity against human MGC803 cells assessed as inhibition of cell viability after 72 hrs by MTT assay. The note with it: MGC-803, 72 h. In a few lines: as §2
In test [9] the test system is MGC-803. As to the kind of experiment: Induction of apoptosis in human MGC803 cells assessed as change in mitochondrial membrane potential by Rhodamine 123 assay. In a few lines: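 Mitochondrial membrane potential measured with the cationic dye rhodamine 123 in treated MGC-803 cells at 10, 50 and 100 μM. Cellular fluorescence intensity normalised to baseline values of untreated control as a semiquantitative index.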

Test [10] concerns MGC-803. As to the kind of experiment: Induction of apoptosis in human MGC803 cells assessed as koss of Ca2+ homeostasis after 24 hrs by fluorescence microscopy.
Test [11] has as its system MGC-803. As to the kind of experiment: Anticancer activity against human MGC803 cells assessed as colony formation after 24 hrs. In a few lines: as §3
The subject of test [12] is MGC-803. As to the kind of experiment: Anticancer activity against human MGC803 cells assessed as inhibition of cell viability after 24 to 72 hrs by MTT assay. In a few lines: as §2
For test [13], the system named is MGC-803. As to the kind of experiment: Induction of apoptosis in human MGC803 cells assessed as nuclear condensation after 24 hrs.
Test [14] deals with MGC-803. As to the kind of experiment: Anticancer activity against human MGC803 cells assessed as inhibition of cell viability at 0.01 to 100 uM by MTT assay. The note with it: TDE = time-dependent effect. In a few lines:
as §2

Molecules are shown by their SMILES. Calls of active or inactive are those of the source. No cut-off for these calls is given here.

Consider `O=c1c2ccccc2oc2cc(OCCCCCBr)cc(O)c12`, for which the IC50 (usually the concentration that gives 50% inhibition) was above 100 µM in test [1], 77.2 µM in [2], 24.4 µM in test [3] and above 100 µM in test [4].
Regarding `O=c1c2ccccc2oc2cc(OCCCN3CCCC3)cc(O)c12`, the IC50 in [1] was determined as 11.6 µM; in [2], 13 µM; in [3] it was 6.66 µM; in test [4], 6.25 µM.
In the same order, the values of `O=c1c2ccccc2oc2cc(OCCCCN3CCOCC3)cc(O)c12` are above 100 µM, above 100 µM, above 100 µM and above 100 µM.
In the same order, the values of `O=c1c2ccccc2oc2cc(OCCCCCCBr)cc(O)c12` are above 100 µM, above 100 µM, above 100 µM and above 100 µM.
In the same order, the values of `C[N+]1(CCOc2cc(O)c3c(=O)c4ccccc4oc3c2)CCCC1` are above 100 µM, above 100 µM, 83.3 µM and 65.9 µM.
On to `O=c1c2ccccc2oc2cc(OCCCCCN3CCCC3)cc(O)c12`, for which the IC50 in test [1] is 5.99 µM; in test [2], 18.2 µM; in test [3], 3.81 µM; in [4] it was 12.1 µM.
In the same order, the values of `CN(C)CCCCOc1cc(O)c2c(=O)c3ccccc3oc2c1` are 8.83 µM, 20.3 µM, 5.99 µM and 3.81 µM.
Take `C[N+](C)(C)CCCCOc1cc(O)c2c(=O)c3ccccc3oc2c1`: the IC50 was 83.9 µM in [1], above 100 µM in test [2], 38.1 µM in test [3] and 38.5 µM in test [4].
On to `CCN(CC)CCCCOc1cc(O)c2c(=O)c3ccccc3oc2c1`, for which the IC50 came to 7.57 µM in test [1]; 11.9 µM in test [6]; 1.82 µM in test [8]; 20.1 µM in test [2]; 3.57 µM in test [3]; 3.63 µM in test [4]. Further, the inhibition entry in test [5] and in test [7] was “Active” in each case. Also, the Activity result in test [9] and in [10] was “Dose-dependent effect” in each case. In addition, the inhibition result was “Dose-dependent effect” in test [11], “Dose-dependent effect” in test [12], “Dose-dependent effect” in test [13] and “tde” in [14].
As to `O=c1c2ccccc2oc2cc(OCCCCCCN3CCCC3)cc(O)c12`, the 50% inhibitory concentration (IC50) in [1] is 8.94 µM; in test [2] it was 17.9 µM; in [3], 5.32 µM; in [4], 1.24 µM.
In the same order, the values of `CC[N+](C)(CC)CCCCOc1cc(O)c2c(=O)c3ccccc3oc2c1` are 13 µM, above 100 µM, 4.61 µM and above 100 µM.
The corresponding values for `C[N+]1(CCCCCOc2cc(O)c3c(=O)c4ccccc4oc3c2)CCCC1` are 10.7 µM, above 100 µM, 12.7 µM and 3.88 µM.
In the same order, the values of `O=c1c2ccccc2oc2cc(OCCCCN3CCCC3)cc(O)c12` are 18.5 µM, 20.8 µM, 4.5 µM and 5.97 µM.
With `O=c1c2ccccc2oc2cc(OCCCCBr)cc(O)c12`, the IC50 in test [1] was above 100 µM; in test [2], 67.9 µM; in test [3], 22.7 µM; in test [4], 85.6 µM.
As to `C[N+]1(CCCCOc2cc(O)c3c(=O)c4ccccc4oc3c2)CCCC1`, the IC50 is 19.5 µM in test [1], above 100 µM in [2], 8.04 µM in test [3] and above 100 µM in test [4].
For `C[N+]1(CCCOc2cc(O)c3c(=O)c4ccccc4oc3c2)CCCC1`, the IC50 was above 100 µM in test [1], above 100 µM in [2], 9.66 µM in [3] and above 100 µM in test [4].
`O=c1c2ccccc2oc2cc(OCCCBr)cc(O)c12`: the IC50 in test [1] is above 100 µM; in [2] it was above 100 µM; in test [3], 28.9 µM; in test [4] it was above 100 µM.
Turning to `O=c1c2ccccc2oc2cc(OCCCCN3CCCCC3)cc(O)c12`, the IC50 in test [1] came out at 88.4 µM; in test [2] it was 54.4 µM; in test [3], 28.2 µM; in test [4], 16.2 µM.
In the same order, the values of `O=c1c2ccccc2oc2cc(OCCN3CCCC3)cc(O)c12` are 12.8 µM, 14.6 µM, 5.63 µM and 11.3 µM.
In the same order, the values of `O=c1[nH]cc(F)c(=O)[nH]1` [FLUOROURACIL] are 7.62 µM, 19.8 µM, 7.76 µM and 15.1 µM.
In the same order, the values of `C[N+]1(CCCCOc2cc(O)c3c(=O)c4ccccc4oc3c2)CCCCC1` are 19.2 µM, above 100 µM, 5.13 µM and 26.5 µM.
Consider `C[N+]1(CCCCOc2cc(O)c3c(=O)c4ccccc4oc3c2)CCOCC1`, for which the IC50 in test [1] was above 100 µM; in test [2] it was above 100 µM; in [3] it was 17.6 µM; in [4], 92.9 µM.
`O=c1c2ccccc2oc2cc(OCCBr)cc(O)c12`: the IC50 was above 100 µM in [1], above 100 µM in [2], 21.5 µM in test [3] and above 100 µM in [4].
As for `C[N+]1(CCCCCCOc2cc(O)c3c(=O)c4ccccc4oc3c2)CCCC1`, the IC50 in test [1] came out at 9.95 µM; in test [2], 23.9 µM; in test [3], 14.8 µM; in [4] it was 4.82 µM.

The values above are taken from ChEMBL document CHEMBL3352369, “Design, synthesis and biological evaluation of novel 1-hydroxyl-3-aminoalkoxy xanthone derivatives as potent anticancer agents” (Eur J Med Chem, 2014).
